≈ marks a conversion by molar mass, not a printed value. Calls of active or inactive are those of the source. No cut-off for these calls is given here.

Assay [1] can be described thus: Selectivity factor, ratio of IC50 for human rRNA A-site to IC50 for Escherichia coli rRNA A-site. In short, it runs like this:
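Ratio from F-NEO displacement titrations, 0.002–2.0 μM compound against 0.1 μM F-NEO:A-site complex (485/535 nm). Measured IC50 stands in for the unmeasurable competition constants in Kd(human)/Kd(E. coli) = 5.75 × K(E. coli)/K(human). Buffer 10 mM HEPES, 50 mM NaCl, 0.4 mM EDTA, pH 7.0.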

Assay [2] deals with Staphylococcus epidermidis. Briefly: Antibacterial activity against Staphylococcus epidermidis ATCC 12228 after 16 to 20 hrs by MTT assay. The class given is functional. In short, it runs like this: (§1)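 Strains grown in LB 24 h at 37 °C, 250 rpm; overnight culture diluted 1:1000, grown 4 h, diluted 1:1000 again and added to microplates. Incubation 16–20 h at 37 °C; growth read visually and with MTT (1 mg/mL).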
For orientation: Formazan colour is commonly taken as a measure of viable cells.

The next assay deals with Bacillus cereus. Briefly: Antibacterial activity against Bacillus cereus ATCC 11778 after 16 to 20 hrs by MTT assay. The class given is functional. In short, it runs like this:
as §1

Assay [3] can be described thus: Displacement of F-NEO from Escherichia coli rRNA A-site by fluorescence assay.
Assay [4] is described as follows: Displacement of F-NEO from human rRNA A-site by fluorescence assay.
The test system of assay [5] is Staphylococcus aureus. Nature of the assay: Antibacterial activity against Staphylococcus aureus ATCC 25923 after 16 to 20 hrs by MTT assay. The class given is functional. In short, it runs like this:
as §1

Assay [6] concerns Staphylococcus aureus. Briefly: Activity at Staphylococcus aureus APH(2'')-1a at 100 uM in presence of […] by […] relative to NEO.
Assay [7] can be described thus: Activity at APH(3')-1a (unknown origin) at 100 uM in presence of […] by […] relative to NEO. In general terms: In Ellman's method for cholinesterases, released thiocholine reacts with DTNB.
The nature of assay [8]: Activity at Eis (unknown origin) at 100 uM in presence of AcCoA by Ellmans method relative to NEO. The method in brief:
(§2)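 Acetylation followed by Ellman's method at 412 nm, 2 mM DTNB, 100 μM compound, 25 °C, triplicate, rates normalized to NEO. AcCoA 500 μM for Eis, 150 μM for AAC(3)-IV; enzyme 0.5 μM for Eis, 0.125 μM for AAC(3)-IV; 50 mM buffer.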

Assay [9] concerns Staphylococcus aureus. Briefly: Activity at Staphylococcus aureus AAC(6')-1e/APH(2'')-1a in presence of AcCoA by Ellmans method relative to NEO.
Assay [10] has as its system Mycobacterium tuberculosis. Briefly: Activity at Mycobacterium tuberculosis AAC(2')-1c at 100 uM in presence of AcCoA by Ellmans method relative to NEO. The method in brief: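 N-acetylation by AAC(2')-Ic (0.125 μM enzyme) of 100 μM compound with 150 μM AcCoA and 2 mM DTNB in 100 mM buffer, 25 °C. Thiol release followed at 412 nm (ε = 14,150 M⁻¹cm⁻¹). Rates normalized to neomycin B, triplicate.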

The next assay has as its system Escherichia coli. Nature of the assay: Activity at Escherichia coli AAC(3)-4 at 100 uM in presence of AcCoA by Ellmans method relative to NEO. The method in brief: as §2

The MIC is the lowest concentration found to suppress growth. As a reminder, the IC50 is the concentration that gives 50% inhibition. Read a high IC50 as lower potency. In the case of `NCC1O[C@H](O[C@H]2[C@@H](O)[C@H](O[C@H]3[C@H](O)[C@@H](N)C[C@@H](N)[C@@H]3O[C@H]3O[C@H](CN)[C@@H](O)[C@H](O)[C@H]3N)O[C@@H]2CO)[C@H](N)[C@@H](O)[C@@H]1O` (some centres not stated), in assay [1], the Ratio IC50 amounted to 5. In addition, the MIC in [2] was 0.2 µM (≈ 0.123 µg/mL); with Bacillus cereus, ≤ 0.1 µM; against Staphylococcus aureus [5] it was 0.2 µM (≈ 0.123 µg/mL). Also, the IC50 in [3] turned out to be 87 µM; in assay [4], 76 µM.
With `N=C(N)NCCC[C@H](NC(=O)CCCCCCCNC(=O)c1cc(-c2cn(C[C@@H]3O[C@H](O[C@H]4[C@H](O)[C@@H](N)C[C@@H](N)[C@@H]4O[C@H]4O[C@H](CN)[C@@H](O)[C@H](O)[C@H]4N)[C@@H](O)[C@H]3O[C@H]3O[C@@H](CN)[C@@H](O)[C@H](O)[C@H]3N)nn2)cc(-c2cn(C[C@H]3O[C@@H](O[C@@H]4[C@@H](O)[C@H](N)C[C@H](N)[C@H]4O[C@@H]4O[C@@H](CN)[C@H](O)[C@@H](O)[C@@H]4N)[C@H](O)[C@@H]3O[C@@H]3O[C@H](CN)[C@H](O)[C@@H](O)[C@@H]3N)nn2)c1)C(N)=O` (stereo in doubt), the outcome (in the assay on Staphylococcus aureus [6]; in assay [7]; in assay [8]; in the assay on Staphylococcus aureus [9]; in assay [10]) was inactive. In addition, the Ratio IC50 in assay [1] turned out to be 5.2. For the same molecule, the minimum inhibitory concentration (MIC) in assay [2] is 25 µM (≈ 43.6 µg/mL); with Bacillus cereus it was 3 µM (≈ 5.24 µg/mL); against Staphylococcus aureus [5], > 50 µM. In addition, the values for the IC50 in assay [3] and in assay [4] were 48 µM and 43 µM, respectively.
On to `N=C(N)NCCC[C@H](NC(=O)CCCCCCCCNC(=O)c1cc(-c2cn(C[C@@H]3O[C@H](O[C@H]4[C@H](O)[C@@H](N)C[C@@H](N)[C@@H]4O[C@H]4O[C@H](CN)[C@@H](O)[C@H](O)[C@H]4N)[C@@H](O)[C@H]3O[C@H]3O[C@@H](CN)[C@@H](O)[C@H](O)[C@H]3N)nn2)cc(-c2cn(C[C@H]3O[C@@H](O[C@@H]4[C@@H](O)[C@H](N)C[C@H](N)[C@H]4O[C@@H]4O[C@@H](CN)[C@H](O)[C@@H](O)[C@@H]4N)[C@H](O)[C@@H]3O[C@@H]3O[C@H](CN)[C@H](O)[C@@H](O)[C@@H]3N)nn2)c1)C(N)=O` (stereo in doubt), for which the result (in the assay on Staphylococcus aureus [6]; in assay [7]; in assay [8]; in the assay on Staphylococcus aureus [9]; in assay [10]) was inactive. Further, the Ratio IC50 in assay [1] came to 5.9. Also, the MIC in assay [2] is 50 µM (≈ 88 µg/mL); against Bacillus cereus, 3 µM (≈ 5.28 µg/mL); against Staphylococcus aureus [5], > 50 µM. The IC50 in assay [3] was determined as 60 µM; in [4], 62 µM.
Take `N=C(N)NCCC[C@H](NC(=O)CCCCNC(=O)c1cc(-c2cn(C[C@@H]3O[C@H](O[C@H]4[C@H](O)[C@@H](N)C[C@@H](N)[C@@H]4O[C@H]4O[C@H](CN)[C@@H](O)[C@H](O)[C@H]4N)[C@@H](O)[C@H]3O[C@H]3O[C@@H](CN)[C@@H](O)[C@H](O)[C@H]3N)nn2)cc(-c2cn(C[C@H]3O[C@@H](O[C@@H]4[C@@H](O)[C@H](N)C[C@H](N)[C@H]4O[C@@H]4O[C@@H](CN)[C@H](O)[C@@H](O)[C@@H]4N)[C@H](O)[C@@H]3O[C@@H]3O[C@H](CN)[C@H](O)[C@@H](O)[C@@H]3N)nn2)c1)C(N)=O` (stereo in doubt): the result (in the assay with Staphylococcus aureus [6]; in [7]; in assay [8]; with Staphylococcus aureus [9]; in assay [10]) was inactive. In assay [1], the Ratio IC50 stood at 7.4. The values for the MIC (in assay [2]; with Bacillus cereus; with Staphylococcus aureus [5]) were > 50 µM, 3 µM (≈ 5.11 µg/mL) and > 50 µM, respectively. Also, the IC50 in [3] worked out at 52 µM; in assay [4] it was 70 µM. Also, the outcome in the assay on Escherichia coli was Active.
Take `N=C(N)NCCC[C@H](NC(=O)CCNC(=O)c1cc(-c2cn(C[C@@H]3O[C@H](O[C@H]4[C@H](O)[C@@H](N)C[C@@H](N)[C@@H]4O[C@H]4O[C@H](CN)[C@@H](O)[C@H](O)[C@H]4N)[C@@H](O)[C@H]3O[C@H]3O[C@@H](CN)[C@@H](O)[C@H](O)[C@H]3N)nn2)cc(-c2cn(C[C@H]3O[C@@H](O[C@@H]4[C@@H](O)[C@H](N)C[C@H](N)[C@H]4O[C@@H]4O[C@@H](CN)[C@H](O)[C@@H](O)[C@@H]4N)[C@H](O)[C@@H]3O[C@@H]3O[C@H](CN)[C@H](O)[C@@H](O)[C@@H]3N)nn2)c1)C(N)=O` (stereo in doubt): the result (in the assay on Staphylococcus aureus [6]; in assay [7]; in assay [8]; in the assay with Staphylococcus aureus [9]; in assay [10]) was inactive. For the same molecule, the Ratio IC50 in assay [1] was 4.7. For the same molecule, the values for the MIC (in assay [2]; with Bacillus cereus; against Staphylococcus aureus [5]) were 50 µM (≈ 83.8 µg/mL), 0.8 µM (≈ 1.34 µg/mL) and 50 µM (≈ 83.8 µg/mL), respectively. Further, the IC50 in assay [3] came out at 70 µM; in assay [4], 58 µM. Further, the outcome in the assay with Escherichia coli was Active.
Take `N=C(N)NCCC[C@H](NC(=O)CCCCCNC(=O)c1cc(-c2cn(C[C@@H]3O[C@H](O[C@H]4[C@H](O)[C@@H](N)C[C@@H](N)[C@@H]4O[C@H]4O[C@H](CN)[C@@H](O)[C@H](O)[C@H]4N)[C@@H](O)[C@H]3O[C@H]3O[C@@H](CN)[C@@H](O)[C@H](O)[C@H]3N)nn2)cc(-c2cn(C[C@H]3O[C@@H](O[C@@H]4[C@@H](O)[C@H](N)C[C@H](N)[C@H]4O[C@@H]4O[C@@H](CN)[C@H](O)[C@@H](O)[C@@H]4N)[C@H](O)[C@@H]3O[C@@H]3O[C@H](CN)[C@H](O)[C@@H](O)[C@@H]3N)nn2)c1)C(N)=O` (stereo in doubt): the outcome (in the assay on Staphylococcus aureus [6]; in [7]; in assay [8]; with Staphylococcus aureus [9]; in assay [10]) was inactive. Moreover, in assay [1], the Ratio IC50 was 7.2. Moreover, the MIC in [2] is > 50 µM; in the assay on Bacillus cereus, 1.6 µM (≈ 2.75 µg/mL); in the assay on Staphylococcus aureus [5] it was > 50 µM. Besides, the IC50 turned out to be 54 µM in [3] and 68 µM in [4]. The result in the assay on Escherichia coli was Active.
As for `N=C(N)NCCC[C@H](NC(=O)CCCCCCNC(=O)c1cc(-c2cn(C[C@@H]3O[C@H](O[C@H]4[C@H](O)[C@@H](N)C[C@@H](N)[C@@H]4O[C@H]4O[C@H](CN)[C@@H](O)[C@H](O)[C@H]4N)[C@@H](O)[C@H]3O[C@H]3O[C@@H](CN)[C@@H](O)[C@H](O)[C@H]3N)nn2)cc(-c2cn(C[C@H]3O[C@@H](O[C@@H]4[C@@H](O)[C@H](N)C[C@H](N)[C@H]4O[C@@H]4O[C@@H](CN)[C@H](O)[C@@H](O)[C@@H]4N)[C@H](O)[C@@H]3O[C@@H]3O[C@H](CN)[C@H](O)[C@@H](O)[C@@H]3N)nn2)c1)C(N)=O` (stereo in doubt), the outcome (with Staphylococcus aureus [6]; in assay [7]; in assay [8]; in the assay with Staphylococcus aureus [9]; in assay [10]) was inactive. Further, in assay [1], the Ratio IC50 turned out to be 7.3. In addition, the MIC in [2] is > 50 µM; in the assay on Bacillus cereus it was 3 µM (≈ 5.2 µg/mL); in the assay with Staphylococcus aureus [5], > 50 µM. Moreover, the results for the IC50 in [3] and in [4] were 44 µM and 56 µM, respectively.
Take `N=C(N)NCCC[C@@H](NC(=O)CCCNC(=O)c1cc(-c2cn(C[C@@H]3O[C@H](O[C@@H]4[C@@H](O)[C@H](N)C[C@H](N)[C@H]4O[C@@H]4O[C@@H](CN)[C@H](O)[C@@H](O)[C@@H]4N)[C@@H](O)[C@H]3O[C@@H]3O[C@H](CN)[C@H](O)[C@@H](O)[C@@H]3N)nn2)cc(-c2cn(C[C@H]3O[C@@H](O[C@@H]4[C@@H](O)[C@H](N)C[C@H](N)[C@H]4O[C@@H]4O[C@@H](CN)[C@H](O)[C@@H](O)[C@@H]4N)[C@H](O)[C@@H]3O[C@@H]3O[C@H](CN)[C@H](O)[C@@H](O)[C@@H]3N)nn2)c1)C(N)=O` (stereo in doubt): the outcome (in the assay on Staphylococcus aureus [6]; in assay [7]; in [8]; with Staphylococcus aureus [9]; in [10]) was inactive. Moreover, the Ratio IC50 in [1] was determined as 5.3. The minimum inhibitory concentration (MIC) was > 50 µM in [2], 1.6 µM (≈ 2.7 µg/mL) with Bacillus cereus and > 50 µM in the assay on Staphylococcus aureus [5]. Moreover, the IC50 in assay [3] was determined as 56 µM; in assay [4], 52 µM. In the assay on Escherichia coli, the outcome was Active.

The record behind these values is ChEMBL document CHEMBL3785055, “Arginine-linked neomycin B dimers: synthesis, rRNA binding, and resistance enzyme activity” (Medchemcomm, 2016).
